Screening results: PubChem BioAssay, several laboratories
PG9 binder: small molecules binding HIV-1 gp120 antibody PG9; TR-FRET gp120-PG9 antibody binding; inhibition, % at 6.7 µM; hit rate 0.43% among 360,000; AID 624416; in the data active = inhibition above about 8.5%
NR1D1 modulator: modulates human Rev-erb alpha binding to DNA; hit rate 0.79% among 370,000; Rev-erbα–FITC-DNA binding, fluorescence polarization, 90 min; AID 1259318; P20393; activity, % at 10 µM;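 active = activity above about 14%, limit read from the data; passing the limit was not always enough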
NR2E3 ag-1: agonists of human NR2E3 nuclear receptor. inhibition of corepressor binding, % at 3.98 µM. AID 602229. CHO-S Gal4-NCOR/VP16-NR2E3 two-hybrid, luciferase. hit rate 0.35% among 360,000;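 active = inhibition above the mean of all tested compounds plus 3 SD, cut at about 70% in these data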;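 note: higher means lower luciferase signal from less NR2E3 corepressor binding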
NR2E3 ag-2: activates human photoreceptor nuclear receptor NR2E3 | Q9Y5X4 | GST-NR2E3/biotin-RetCOR TR-FRET, 1536-well | inhibition of corepressor binding, % at 4.78 µM | hit rate 0.12% among 320,000 | AID 2300;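 active = percent inhibition above the cutoff of mean plus 3 SD of all tested compounds, set per screening campaign, cut at about 20% in these data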
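System: GST-tagged NR2E3 plus biotinylated RetCOR corepressor; Amount: 1.35 nM GST-tagged NR2E3 final; Dosing: single nominal compound dose of 4.8 µM; Schedule: 5 h incubation at 4 °C; Technique: TR-FRET with europium anti-GST and streptavidin-D2, 340 nm excitation; Controls: biotin wells as high control, 0.6% DMSO wells as low control.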
NR1D1 mod conf: confirmation of modulators of human Rev-erb alpha DNA binding | activation, % at 25 µM | shares compounds with NR1D1 modulator | Rev-erb alpha FITC-DNA binding, fluorescence polarization, 90 min | AID 1259319 | hit rate 61% among 3,000;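 active = activation at or above a set limit, or at least 3 SD above the negative control mean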
RORg counter: affects RORgamma DNA binding in a Rev-erb alpha counter-screen; AID 1259320; shares compounds with NR1D1 modulator; hit rate 8% among 910; purified RORgamma protein-FITC-DNA binding, fluorescence polarization; IC50, µM;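 active = Compounds whose fitted half-maximal concentration for disrupting protein-DNA binding is below 10 micromolar; the record names Rev-erb in its text, so the target is in doubt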
A number is an active result; . = inactive; / = not tested or not shown. Rows were chosen to be rich in hits. Some 1.5% of all compounds tested hit in one or more screens of this group.

SMILES	PG9 binder	NR1D1 modulator	NR2E3 ag-1	NR2E3 ag-2	NR1D1 mod conf	others
COc1ccc(-c2cc(-c3ccccc3)nc(SCC(=O)Nc3ncc(C)s3)c2C#N)cc1	.	39	.	.	.
O=C(Nc1ccc2oc(-c3ccc(F)cc3)nc2c1)c1ccccc1F	.	40.6	.	.	25.2
C[C@H]1CN(C[C@H](Cc2ccccc2)C(=O)NCC(=O)O)CC[C@@]1(C)c1cccc(O)c1	/	.	/	/	/
Clc1ccc(-c2nn3c(-c4ccccc4)nnc3s2)cc1	.	24	.	.	.
Cc1ccc(CN[C@@H]2CC[C@@]34CCCN3C(=O)CCC[C@H]4C2)cc1	/	.	/	/	/
COc1ccccc1C(=O)NNC(=O)c1cccc(Cl)c1	.	29	.	.	.
Cc1ccc2cc(CCNC(=O)C(=O)c3c[nH]c4ccccc34)c(=O)[nH]c2c1	.	40	.	.	19
COc1cc(C(C)=O)ccc1OCCCN1CCC(c2noc3cc(F)ccc23)CC1	/	.	/	/	/
CCOC(=O)N1CCC(NC(=O)c2cc3c(-c4ccc(Cl)cc4)nn(C)c3s2)CC1	.	20	.	.	19
N#C/C(=C\c1ccc(N2CCOCC2)o1)C(=O)NCC1CCCO1 (stereo not given)	.	20.7	.	.	.
O=c1[nH]nc(Cc2ccc(Cl)cc2)c2ccccc12	.	.	.	.	/
O=C(Nc1ccc(OC(F)(F)F)cc1)Nc1c(-c2ccc(F)cc2)nc2ncccn12	/	.	/	/	/
C[C@H]1[C@@H](OC(=O)Nc2ccccc2Cl)CC[C@@]23CCCN2C(=O)CCC[C@@H]13	/	.	/	/	/
CCCn1c(N)c(C(=O)CSc2nc(C)nc3sc(C)c(C)c23)c(=O)[nH]c1=O	.	35	.	.	61	RORg counter=.
O=C(NC(=S)Nc1ccccc1[N+](=O)[O-])c1ccccc1	.	.	.	.	/
CNC(=O)c1cccc(NC(=O)C(C)c2ccc3cc(OC)ccc3c2)c1 (stereo not given)	.	.	.	.	/
CC(=O)c1ccc(N2CCN(S(=O)(=O)c3ccc(-c4cc(C)no4)s3)CC2)cc1	.	.	.	.	/
CCOC(=O)/C(C#N)=C/C=C1\C=Cc2ccccc2N1CC	.	73.6	.	.	56.0	RORg counter=7.42
N#CCc1ccc(OC[C@@H](O)CN2CCC(C(O)(c3ccccc3)c3ccccc3)CC2)cc1	/	.	/	/	/
Cc1cc(SCC(=O)N2CCCC2=O)nc2c(C)cccc12	.	.	.	.	/
COc1cccc(N2CCN(CC(=O)NCc3ccccc3C)CC2)c1	/	.	/	/	/
COc1ccc(NC(=S)Nc2cc(C)cc(C)n2)cc1OC	.	21.9	.	.	.
O=C(Nc1ccc(Br)cc1)c1cccc(S(=O)(=O)Nc2ccccn2)c1	.	.	.	.	/
CCOC(=O)c1c(NC(=O)c2cc3n(n2)C(C(F)(F)F)CC(c2ccccc2)N3)sc(C)c1C (stereo not given)	.	36.4	.	.	.
CCN1/C(=C2/SC(=S)N(C)C2=O)C=Cc2cc(C)ccc21	.	.	.	.	/
SMILES	PG9 binder	NR1D1 modulator	NR2E3 ag-1	NR2E3 ag-2	NR1D1 mod conf	others
O=C(O)c1cc(O)c2c(c1)[C@@H]([C@H]1c3cc(C(=O)O)cc(O)c3C(=O)c3c(O[C@H]4O[C@H](CO)[C@@H](O)[C@H](O)[C@H]4O)cccc31)c1cccc(O[C@H]3O[C@H](CO)[C@@H](O)[C@H](O)[C@H]3O)c1C2=O	/	.	/	/	/
COc1cc2ccccc2cc1C(=O)Nc1ccc(Br)cn1	.	36	.	/	28
CCN(CC)c1ccc(/C=C/c2cccc[n+]2C)c(OC)c1	.	52.6	.	.	55.7	RORg counter=.
CC(C)C1N=C(NC(=O)OCc2ccccc2)NC1=O (stereo not given) (tested in a mixture with another compound)	/	.	/	/	/
O=c1[nH]nc(Cc2ccc(-c3ccccc3Cl)o2)c2ccccc12	.	34	.	.	17
CC(C)=CCC/C(C)=C/CC/C(C)=C/CCC(=O)OC/C=C(\C)CCC=C(C)C	/	.	/	/	/
CC(C)c1ccc(NC(=O)CSc2nc(-c3ccccc3F)nc3nc[nH]c23)cc1	.	34	.	.	18
Cc1ccc(C(=O)CSc2ncnc3sc4c(c23)CCCC4)cc1	.	34	.	.	18
Cc1ccc(N(Cc2cc3cc(C)ccc3[nH]c2=O)C(=O)c2cccs2)cc1	.	48	.	.	79	RORg counter=.
Cc1ccc(S(=O)(=O)c2nc(Nc3ccccc3C#N)sc2Cl)cc1	46	27	.	.	36	RORg counter=.
